Screening results (PubChem BioAssay)
Hsp90 block: tumor Hsp90 inhibitors, primary screen, cell lysate, fluorescence polarization, NCI-N417 lysate | Cy3B-geldanamycin FP displacement | inhibition, % at 30 µM | 0.35% of 64,000 active;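 active = inhibition above 50%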
SF-1 act: activators of human SF-1, primary screen, cell-based, CHO-K1, Gal4-SF-1 LBD, luciferase luminescence | Steroidogenic factor 1 (Homo sapiens), Q13285 | 1.9% of 65,000 active | AID 522, 2006 | CHO-K1 Gal4-SF-1 LBD luciferase reporter; % increase over DMSO SF-1-specific signal | activation, % at 10 µM;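 active = activation above the mean activation of all tested compounds plus 3 SD, cut at about 50% in these data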
Target sequence (Q13285 whole entry, looked up, the tested form may be a part): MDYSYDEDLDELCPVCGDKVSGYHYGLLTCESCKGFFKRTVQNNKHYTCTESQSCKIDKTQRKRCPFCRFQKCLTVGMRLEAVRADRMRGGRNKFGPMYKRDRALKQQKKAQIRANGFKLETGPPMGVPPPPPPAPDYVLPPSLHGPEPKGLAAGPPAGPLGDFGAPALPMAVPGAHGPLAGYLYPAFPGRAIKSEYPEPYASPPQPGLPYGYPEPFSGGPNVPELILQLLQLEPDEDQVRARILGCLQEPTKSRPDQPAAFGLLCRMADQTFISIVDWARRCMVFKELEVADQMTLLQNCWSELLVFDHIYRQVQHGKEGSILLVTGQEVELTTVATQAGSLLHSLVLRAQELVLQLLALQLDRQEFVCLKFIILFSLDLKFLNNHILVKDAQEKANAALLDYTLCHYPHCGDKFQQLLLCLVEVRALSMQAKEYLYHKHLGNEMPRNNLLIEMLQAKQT
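System: CHO-K1 cells with Gal4–hSF-1 LBD chimera plus Gal4-driven luciferase; quantity: 4,000 CHO-K1 cells per well; compound: one dose, 10 µM compound, 1% DMSO; times: 20 h compound treatment, 37 °C; measured by: SteadyLite luciferase luminescence; read-out: percent activation versus DMSO; benchmarks: DMSO and mock-transfected background; replicates: one test per compound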
MKP-1 inh: MKP-1 phosphatase inhibitors, primary screen, biochemical, in vitro | Dual specificity protein phosphatase 1 (Homo sapiens), P28562 | recombinant MKP-1, OMFP hydrolysis fluorescence | inhibition, %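 (compounds tested at a single concentration somewhere between 10 and 100 µM)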 | 0.15% of 65,000 active;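 active = inhibition above about 50%, limit read from the data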
JNK3 inh: JNK3 kinase activity inhibitors, primary screen, biochemical, human, purified enzyme | 0.61% of 60,000 active | AID 746, 2007 | Mitogen-activated protein kinase 10 (Homo sapiens), P53779 | HTS | inhibition, % at 8 µM; in the data active = inhibition above about 17%
Cdc25B block: inhibitors of Cdc25B phosphatase catalytic domain, primary screen, biochemical, OMFP fluorescence; inhibition, %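 (compounds tested at 10 µM final in the well)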; recombinant Cdc25B, OMFP fluorescence Ex485/Em525; 0.1% of 65,000 active; AID 368, 2006; in the data active = inhibition above about 50%
RORA act: activators of orphan receptor RORA, primary screen, cell-based, luminescence | CHO-K1 Gal4-RORA LBD luciferase reporter; percent increase over mock-subtracted basal signal | activation, % at 10 µM | 1.5% of 65,000 active;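 active = activation above the mean of all tested compounds plus 3 SD, cut at about 49% in these data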
Of the large screens only hits and unclear results are named; the others gave an inactive call. Sampled rows, rich in hits. Any-hit rate of the full collection: about 3.4%.

Nc1nc(Cl)nc2c1ncn2[C@@H]1O[C@H](COP(=O)(O)OP(=O)(O)OP(=O)(O)O)[C@H](O)C1O (some centres not stated)	none (no result: SF-1 act, MKP-1 inh, JNK3 inh, Cdc25B block, RORA act)
C=Cc1c(C)c2cc3[nH]c(cc4nc(cc5nc(cc1[nH]2)C(C)=C5CCC(=O)O)C(CCC(=O)O)=C4C)c(C)c3C=C	Hsp90 block 139 (no result: SF-1 act, MKP-1 inh, JNK3 inh, Cdc25B block, RORA act)
CCOc1ccc(C2C=C(c3ccccc3)Nc3nnnn32)cc1 (configuration not stated)	RORA act 56
CN1C(=C2C(=O)OC(C)(C)OC2=O)Sc2ccccc21	none
c1cncc(Nc2nc(-c3cccs3)cs2)c1	SF-1 act 76, RORA act 59
COc1ccc(OC)c(N2C(=O)[C@@H]3C(c4ccccc4Cl)=NO[C@@H]3C2=O)c1	none
CCCCCCCCCCCCCCCCCC(=O)OC(CC(=O)O)C[N+](C)(C)C (configuration not stated)	none (no result: SF-1 act, MKP-1 inh, JNK3 inh, Cdc25B block, RORA act)
CC(=O)Nc1ccc(Nc2nc(C)nc3c2oc2ccccc23)cc1	none
O=c1c2[nH]c3ccccc3c2ncn1Cc1ccncc1	none
COc1ccc(C(=O)Nc2nc(-c3cccs3)cs2)cc1	none
c1ccc(-c2csc(Nc3cccnc3)n2)nc1	SF-1 act 57
COc1ccc(-n2ncc3c(Nc4cccc(C)c4)ncnc32)cc1	SF-1 act 80
CCOC(=O)c1ccccc1NC(=O)CSc1nnc(COc2ccccc2C)n1C	none
CCOC(=O)c1cccc(NC(=O)c2cc3sccc3n2C)c1	SF-1 act 55
Cc1cccc(-n2ncc3c(Nc4ccc(F)cc4)ncnc32)c1	SF-1 act 74, RORA act 64
O=c1c2[nH]c3cccc(Cl)c3c2ncn1Cc1ccncc1	JNK3 inh 22
Cc1cc2ncn(C(=O)c3c(-c4ccccc4Cl)noc3C)c2cc1C	none
Cn1ncc2c(Nc3ccc(-c4ccccc4)cc3)ncnc21	SF-1 act 60
O=C(Cc1ccccc1F)Nc1nc(-c2cccs2)cs1	none
CCOC(=O)c1sc(NC(=O)COC(=O)Cn2cnc3ccccc32)c(C(=O)OCC)c1C	none
O=C(Cc1ccccc1)Nc1nc(-c2cccs2)cs1	RORA act 67
c1ccc2nc3c(nc2c1)[nH]c1ccccc13	SF-1 act 81, JNK3 inh 55, RORA act 50
Cc1cc(C)n(C(=O)CSc2nnc(SCC(=O)n3nc(C)cc3C)s2)n1	none
CC(=O)Oc1cc2oc(=O)cc(C)c2cc1OC(C)=O	Hsp90 block 58
Clc1ccc(-n2nnnc2-c2ccccc2)cc1	none
COC(=O)c1ccc(OC(=O)c2ccc(OCc3c(C)noc3C)c(OC)c2)cc1	none
O=C1NC(c2ccc3c(c2)OCO3)Nc2ccccc21 (configuration not stated)	SF-1 act 72, RORA act 63
Fc1cc(F)c2nc(N3CCCCC3)sc2c1	SF-1 act 65
COCc1nc2c([nH]1)c(=O)n(C)c(=O)n2CC(C)C	none (no result: SF-1 act, MKP-1 inh, JNK3 inh, Cdc25B block, RORA act)
Nc1nc(Nc2ccc(Cl)cc2Cl)nc(C(F)(F)F)n1	SF-1 act 85, RORA act 56
COc1ccc(C2=NO[C@@H]3C(=O)N(c4c(C)cccc4C)C(=O)[C@H]23)cc1OC	Hsp90 block 74
Nc1c(-c2ccc(Cl)cc2)nnn1-c1ccccc1	SF-1 act 61, RORA act 87 (no result: JNK3 inh)
Clc1cc(Cl)c2nc(N3CCCCC3)sc2c1	SF-1 act 61
N#Cc1c(N)oc(-c2ccc3c(c2)OCO3)c1-c1ccc2c(c1)OCO2	none (no result: JNK3 inh)
CC(=O)c1ccc(Nc2ncnc3c2oc2ccccc23)cc1	SF-1 act 89
Clc1cc(Cl)c2nc(N3CCCC3)sc2c1	SF-1 act 60
O=c1ccc(Oc2nc(N3CCCCC3)nc(N3CCCCC3)n2)n[nH]1	none
Clc1cccc2sc(N3CCCCC3)nc12	none
O=C1c2c(O)cc(O)cc2OC(c2ccc(O)c(O)c2)C1O (configuration not stated)	Hsp90 block 71 (no result: SF-1 act, MKP-1 inh, JNK3 inh, Cdc25B block, RORA act)
COc1ccc(C)cc1S(=O)(=O)N(CC(=O)N1CCCC1)c1ccccc1	none
